Laboratory results: ChEMBL document CHEMBL4513216, “Probing the Open Global Health Chemical Diversity Library for Multistage-Active Starting Points for Next-Generation Antimalarials” (ACS Infect Dis, 2020)

test: Toxicity liver stage against HepG2, at 10uM; type: cell-based; parameters: test concentration 10 uM, cell line HepG2-A16-CD81EGFP; settings: human, HepG2-A16-CD81EGFP cells; read-out: INHIBITION
Summary of the method: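 Uninfected HepG2-A16-CD81EGFP cells, 3 × 10^3 per well, 1536-well, plated on prespotted compound at 10 μM final, parasite-free screening media added to match infected plates; puromycin 10 μM positive, DMSO 0.5% negative; run in parallel with 48 h PbLuc assay at 37 °C, 5% CO2; viability by CellTiter-Glo luminescence, normalized to controls.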

In order of falling cytotoxicity at 10 µM:
1. CC1CCN(CC(O)CNc2ccc(Cl)cn2)CC1 (configuration not stated)  17.2%
2. Cc1cnn(Cc2cc(F)ccc2F)c1NC(=O)NC1CC1  16.9%
3. CCc1cc(CNC(=O)N2Cc3ccccc3N(C)CC2C)[nH]n1 (configuration not stated)  16.3%
4. CCc1c(C)nc2n(c1=O)CC(C(=O)NCc1cccs1)CS2 (configuration not stated)  15.2%
5. CC(CNC(=O)c1ccc(F)cc1Cl)N1CCCC1 (configuration not stated)  14.4%
6. CCNC(=O)Cc1ccc(-c2cccc3c2CCNC3)cc1  13.6%
7. CCN(C)Cc1n[nH]c(=O)n1-c1cc(F)ccc1C  11.4%
8. CNc1nc2c(s1)C(c1cc(Cl)ccc1F)CC(=O)N2 (configuration not stated)  10.3%
9. O=C(c1ccncc1)N(CCO)Cc1cc(Br)ccc1F  10.2%
10. COCCn1c2c(ccc1=O)CC(N)CC2 (configuration not stated)  9.77%
11. CC(C)NC(=O)CC1(Cn2cnnn2)CCCCC1  9.54%
12. Cn1cc(-c2cnc(N3CCOCC3)nc2)cc1C(=O)NCCO  7.15%
13. CCN1CC[C@@]2(C(=O)Nc3ccccc3)CCN(S(C)(=O)=O)CC[C@@H]12  7.14%
14. CNC(=O)c1nc(Cn2ncc3ccccc3c2=O)no1  6.6%
15. CCNC(=O)Cn1ncc(N(C)CCc2ccccc2)cc1=O  5.69%
16. COCCN1CC[C@H]2OCC[C@@H](C(=O)Nc3cccnc3)[C@@H]2C1  4.81%
17. CC1CCN(c2cncc(CCC3CCCN3)n2)CC1 (configuration not stated)  4.52%
18. COCCn1cnc2ccc(NC(=O)c3c(C)noc3C)cc2c1=O  4.13%
19. Cc1noc(C2CCN(C(=O)C3CCCO3)CC2)n1 (configuration not stated)  3.95%
20. Cc1cc(=O)n2nc(Oc3cccc(I)c3)sc2n1  3.63%
21. Cc1noc([C@H]2COC[C@H]3CN(C(=O)Cc4cccs4)C[C@H]32)n1  3.3%
22. O=c1cc(-c2ccncc2)nc(-c2ccc(CN3CC[C@@H](O)C3)cc2)[nH]1  3.03%
23. N#Cc1cn(C2CC2)c(=O)n(CC(O)c2ccc(F)cc2)c1=O (configuration not stated)  2.37%
24. CCc1nnc2n1CCN(c1nc3ccccc3o1)C2  2.11%
25. O=C(c1ccc[nH]1)N1CCC2(CC1)C(=O)Nc1ccccc12  2.09%
26. Cc1cc(N[C@H]2CN(CC(C)(C)N3CCOCC3)C[C@@H]2C2CC2)ncn1  2.03%
27. CCOC[C@@H]1CCC[C@@]12CN(Cc1nccs1)CCO2  1.77%
28. CCc1csc(C2CCCN(C(=O)c3ccc4c(c3)OCO4)C2)n1 (configuration not stated)  1.71%
29. Cc1nc(CN2CC3(CCN(c4cnccn4)C3)CC2=O)cs1 (configuration not stated)  1.36%
30. CN1CCCC2(C1)CN(C(=O)C1CCCCC1)CCO2 (configuration not stated)  0.994%
31. O=c1n(CCNCc2ccc(-c3ccccc3)cc2)nc2ccccn12  0.932%
32. Cc1c(S(=O)(=O)NCC(C)Cn2cc(Cl)cn2)cnn1C (configuration not stated)  0.446%
33. CCNc1cc2c(nn1)CCN(C(=O)c1cc(C)n(C3CC3)c1C)C2  -0.282%
34. Cn1cc(CN2CCC(c3ncc(Cl)cc3S(C)(=O)=O)CC2)cn1  -0.83%
35. CN(CC1COc2ccccc2O1)C(=O)NCCCn1cncn1 (configuration not stated)  -0.884%
36. Oc1cccc(CNCC2CCCO2)c1 (configuration not stated)  -1.37%
37. Cc1cc2c(cc1NC(=O)NC(C)(C)C)OCO2  -1.47%
38. Cc1cccc(CN2CCc3nnc(CN(C)C)n3CC2)n1  -1.54%
39. CNC(=O)CCN(C)c1nc(-c2ccncc2)nc2c1CCNC2  -1.54%
40. O=C(CCn1ccccc1=O)N1CCN(Cc2cccc(Cl)c2)CC1  -1.97%
41. CC(C)c1ccc(C2(C(=O)NCCS(N)(=O)=O)CCC2)cc1  -2%
42. CN(C)CCCn1ccnc1C1CCCN(c2cc(N)ncn2)C1 (configuration not stated)  -2.1%
43. O=S(=O)(Nc1nccs1)c1cc(Cl)cc2c1OCC2  -2.19%
44. CCN(Cc1cccc(C(=O)Nc2cn(C)nn2)c1)[C@H]1COC[C@@H]1O  -2.77%
45. Cc1ccc(NC2CCCN(CCCc3ccccc3)C2)nn1 (configuration not stated)  -2.81%
46. Cc1nnc(CN2CCCC2c2cccc(Br)c2)o1 (configuration not stated)  -3.51%
47. CCc1nccn1C1CCCN(C(=O)c2ccc3[nH]c(=O)[nH]c3c2)C1 (configuration not stated)  -3.71%
48. CC(C)(C)c1cc(CN2CCOCC(O)C2)n[nH]1 (configuration not stated)  -3.89%
49. Cc1nc(N2CCOCC2)nc(C)c1NC(=O)Cc1ccc(Cl)cc1  -4%
50. Cc1ccc(-c2nnc(CN3CC[C@H](CO)[C@@H](O)C3)o2)n1C  -4.39%
51. CC(CN1CCOCC1)OC(=O)c1ccccc1Cl (configuration not stated)  -4.52%
52. Cc1nnc([C@H]2C[C@@H]3CCN(Cc4cc(C)on4)C[C@H]3O2)[nH]1  -5.03%
53. O=C1CCC2(CCC(NC(=O)NCc3cccnc3)CC2)N1 (configuration not stated)  -5.25%
54. O=C(NCC1CCOC1)c1ccc(OCC(F)(F)F)nc1 (configuration not stated)  -5.64%
55. COc1ccc(NC(=O)c2ccc(-n3ncc(C#N)c3N)cc2)cn1  -5.77%
56. COCC[C@]1(O)CCN(Cc2nc(C(C)C)cs2)C[C@H]1C  -6.26%
57. CCC(=O)N1CCN(C(=O)CCn2cc(Cl)cn2)[C@H]2CS(=O)(=O)C[C@H]21  -6.39%
58. COc1ccc(S(=O)(=O)NC(=O)COc2ccc3c(c2)CCC3)cc1  -6.72%
59. Cc1ccc(N(C)C2CCN(C(=O)CCc3ccco3)CC2)nn1  -7%
60. O=C(NCCN1CCCCC1)c1scnc1Cl  -7.69%
61. COc1c(CNC2CCc3cc(F)ccc32)c(C)nn1C (configuration not stated)  -8.11%
62. CC(=O)NCC(=O)N(CCN1CCOCC1)Cc1ccco1  -9.04%
63. Cc1csc(N2CCCN(C(=O)C(C)n3ccnc3)CC2)n1 (configuration not stated)  -9.46%
64. CCc1oc(C(=O)N(C)Cc2nonc2C)cc1CN(CC)CC  -10.3%
65. COc1ccc(N(C)Cc2nc3c(cnn3C)c(=O)[nH]2)cc1OC  -10.7%
66. Cc1cnn(CC2CCCCN2C(=O)Cc2cccc(F)c2)c1 (configuration not stated)  -10.7%
67. CC(C)n1ccnc1C1CCN(C(=O)c2ccccc2)CC1  -10.9%
68. Cc1nn(C)c(N2CCOCC2)c1CNC1CCc2ccccc2C1 (configuration not stated)  -11.4%
69. Cc1ccc(-c2nc(CN3CCCC(C(=O)N(C)C)C3)cs2)o1 (configuration not stated)  -14%
70. O=C(c1cccnc1)N1CCSCC1  -15.1%
71. CCS(=O)(=O)NC1CCc2c(ccc(=O)n2CC2CC2)C1 (configuration not stated)  -67.2%
72. Cc1ncoc1C(=O)N1CC[C@@]2(C[C@H](NS(C)(=O)=O)CCO2)C1  -73%
73. COCC1CN(C(=O)Cc2cccc(F)c2)Cc2ccnn2C1 (configuration not stated)  -73%
74. O=C(C1CCOCC1)N1CC[C@@H](N2CCOCC2)[C@@H]1Cc1ccccc1  -77.2%
75. CC(=O)N1CC[C@H]2OCC[C@@H](C(=O)NCc3ccco3)[C@H]2C1  -81.5%
76. CNC(=O)CN1CCOCC12CCN(C(=O)c1ccccc1)CC2  -82.2%
77. CC(C)NC(=O)C1CN(C(=O)NCc2ccccc2)CC12CCOCC2 (configuration not stated)  -84.6%
78. CCOCC1CN(Cc2cnn(C)c2)Cc2cnn(C)c21 (configuration not stated)  -89.6%
79. CCO[C@@H]1CC[C@H]2[C@H]1OCCN2Cc1ccoc1  -96.9%
80. CC(C)OCc1nn(C)c2c1CN(Cc1cccs1)CC2  -99.5%
81. COC[C@]12COC[C@H]1CN(Cc1ccc3c(c1)OCO3)C2  -108%
82. O=C(c1ccccn1)N1CCCC2(CCN(c3ccsc3)C2=O)C1 (configuration not stated)  -136%
